Source: ChEMBL document CHEMBL3124841, “Discovery of vinyl sulfones as a novel class of neuroprotective agents toward Parkinson's disease therapy” (J Med Chem, 2014)

Tests used:
[1] = target: T1, Nuclear factor erythroid 2-related factor 2 (Mus musculus) (UniProt Q60795); test: Induction of Nrf2-dependent HO1 protein level in mouse BV-2 cells at 20 uM after 24 hrs by sandwich ELISA; assay type: cell-based
T1 sequence (whole entry): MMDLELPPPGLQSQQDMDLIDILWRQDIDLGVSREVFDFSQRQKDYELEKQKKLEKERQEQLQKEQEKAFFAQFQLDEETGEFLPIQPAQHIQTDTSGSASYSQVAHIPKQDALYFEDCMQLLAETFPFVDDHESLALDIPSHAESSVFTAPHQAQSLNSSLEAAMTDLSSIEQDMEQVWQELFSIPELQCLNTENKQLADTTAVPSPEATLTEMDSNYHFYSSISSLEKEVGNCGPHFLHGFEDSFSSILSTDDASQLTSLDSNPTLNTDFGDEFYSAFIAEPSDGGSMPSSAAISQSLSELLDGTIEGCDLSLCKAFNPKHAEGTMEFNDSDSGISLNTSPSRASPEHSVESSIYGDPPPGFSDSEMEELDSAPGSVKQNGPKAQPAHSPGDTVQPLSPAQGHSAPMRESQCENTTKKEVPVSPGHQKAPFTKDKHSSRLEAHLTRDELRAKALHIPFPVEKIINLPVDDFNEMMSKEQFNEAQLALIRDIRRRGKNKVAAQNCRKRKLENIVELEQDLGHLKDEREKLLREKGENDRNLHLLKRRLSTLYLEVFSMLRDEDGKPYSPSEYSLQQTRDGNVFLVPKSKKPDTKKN
Procedure, shortened: (§1)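 Murine BV-2 microglia in DMEM/10% FBS, 2.0 × 10⁴ cells per well, treated at 20 μM for 24 h in triplicate. Lysates in NP-40 Tris buffer (pH 8.0) diluted tenfold; HO-1 measured by sandwich ELISA with HRP-streptavidin and Amplex Red fluorescence (ex 530/em 590 nm). Expressed as % of 0.04% DMSO vehicle control ± SEM; sulforaphane 5 μM as reference.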

[2] = target: T1, Nuclear factor erythroid 2-related factor 2 (Mus musculus); test: Induction of Nrf2-dependent HO1 protein level in mouse BV-2 cells at 20 uM after 24 hrs by sandwich ELISA relative to control; assay type: cell-based; procedure, shortened: as §1

Row | Activity [1] | fold change (FC) [2] | SMILES
1 | 111% | – | O=S(=O)(/C=C/c1ccc(F)cc1)c1ccc(Cl)cc1
2 | 174% | 1.7 | COc1ccc(S(=O)(=O)/C=C/c2ccccc2F)cc1
3 | 111% | – | O=S(=O)(/C=C/c1cccc(C(F)(F)F)c1)c1ccc(Cl)cc1
4 | 169% | 1.7 | COc1ccc(S(=O)(=O)/C=C/c2ccc(Cl)cc2)cc1
5 | 126% | 1.2 | COc1ccc(S(=O)(=O)/C=C/c2ccccc2OC)cc1
6 | 146% | 1.5 | COc1ccc(S(=O)(=O)/C=C/c2cccc(OC)c2)cc1
7 | 177% | – | O=S(=O)(/C=C/c1cccc(F)c1)c1ccc(F)cc1
8 | 258% | 2.6 | COc1ccc(S(=O)(=O)/C=C/c2ccccc2C(F)(F)F)cc1
9 | 127% | – | O=S(=O)(/C=C/c1cccc(Cl)c1)c1ccc(Cl)cc1
10 | 117% | – | O=S(=O)(/C=C/c1ccc(Cl)cc1)c1ccc(Cl)cc1
11 | 160% | 1.6 | COc1cccc(S(=O)(=O)/C=C/c2ccc(F)cc2)c1
12 | 212% | 2.1 | COc1ccc(S(=O)(=O)/C=C/c2ccccc2OC(F)(F)F)cc1
13 | 133% | 1.3 | COc1ccc(/C=C/S(=O)(=O)c2ccc(OC)cc2)cc1
14 | 158% | 1.6 | COc1ccc(S(=O)(=O)/C=C/c2ccccc2Cl)cc1
15 | 137% | – | O=S(=O)(/C=C/c1cccc(Cl)c1)c1ccc(F)cc1
16 | 136% | 1.4 | COc1cccc(S(=O)(=O)/C=C/c2cccc(F)c2)c1
17 | 105% | – | O=S(=O)(/C=C/c1cccc(F)c1)c1ccc(Cl)cc1
18 | 177% | 1.8 | COc1ccc(S(=O)(=O)/C=C/c2ccc(F)cc2)cc1
19 | 284% | 2.8 | COc1cccc(S(=O)(=O)/C=C/c2ccccc2Cl)c1
20 | 112% | – | O=S(=O)(/C=C/c1ccc(Cl)cc1)c1ccc(F)cc1
21 | 111% | 1.1 | COc1cccc(S(=O)(=O)/C=C/c2cccc(Cl)c2)c1
22 | 203% | 2 | COc1ccc(S(=O)(=O)/C=C/c2cccc(F)c2)cc1
23 | 154% | 1.5 | COc1ccc(S(=O)(=O)/C=C/c2ccc(C(F)(F)F)cc2)cc1
24 | 228% | 2.3 | COc1cccc(S(=O)(=O)/C=C/c2ccc(Cl)cc2)c1
25 | 141% | 1.4 | COc1ccc(S(=O)(=O)/C=C/c2ccccc2N)cc1
26 | 245% | 2.4 | COc1ccccc1S(=O)(=O)/C=C/c1cccc(Cl)c1
27 | 214% | 2.1 | COc1ccc(S(=O)(=O)/C=C/c2cccc(C(F)(F)F)c2)cc1
28 | 125% | 1.2 | COc1ccc(S(=O)(=O)/C=C/c2cccc(Cl)c2)cc1

The next lines start with the molecule.

Row | SMILES | Activity [1] | fold change (FC) [2]
29 | O=S(=O)(/C=C/c1ccccc1Cl)c1ccc(Cl)cc1 | 169% | –
30 | COc1cccc(S(=O)(=O)/C=C/c2cccc(C(F)(F)F)c2)c1 | 204% | 2
31 | COc1ccccc1S(=O)(=O)/C=C/c1ccccc1C(F)(F)F | 328% | 3.3
32 | COc1ccc(S(=O)(=O)/C=C/c2ccccc2C(F)(F)F)cc1OC | 204% | –
33 | COc1cccc(S(=O)(=O)/C=C/c2ccccc2F)c1 | 148% | 1.5
34 | O=S(=O)(/C=C/c1ccc(F)cc1)c1ccc(F)cc1 | 141% | –
35 | COc1ccccc1S(=O)(=O)/C=C/c1cccc(F)c1 | 353% | 3.5
36 | COc1ccc([S+]([O-])/C=C/c2ccccc2C(F)(F)F)cc1 (stereo not drawn) | 134% | –
37 | O=S(=O)(/C=C/c1ccccc1C(F)(F)F)c1ccc(F)cc1 | 248% | –
38 | COc1ccccc1S(=O)(=O)/C=C/c1ccccc1F | 373% | 3.7
39 | COc1ccccc1S(=O)(=O)/C=C/c1cccc(C(F)(F)F)c1 | 256% | 2.6
40 | O=S(=O)(/C=C/c1ccccc1F)c1ccc(F)cc1 | 241% | –
41 | O=S(=O)(/C=C/c1cccc(C(F)(F)F)c1)c1ccccc1 | 188% | –
42 | O=S(=O)(/C=C/c1ccccc1C(F)(F)F)c1ccccc1 | 193% | –
43 | COc1ccccc1S(=O)(=O)/C=C/c1ccc(F)cc1 | 259% | 2.6
44 | COc1cccc(S(=O)(=O)/C=C/c2ccccc2C(F)(F)F)c1 | 251% | 2.5
45 | COc1ccc(S(=O)(=O)/C=C/c2ccc(C(F)(F)F)cc2)cc1OC | 119% | –
46 | O=S(=O)(/C=C/c1ccc(C(F)(F)F)cc1)c1ccc(F)cc1 | 125% | –
47 | O=S(=O)(/C=C/c1ccc(C(F)(F)F)cc1)c1ccc(Cl)cc1 | 140% | –
48 | COc1ccc(S(=O)(=O)/C=C/c2cccc(C(F)(F)F)c2)cc1OC | 153% | –
49 | O=S(=O)(/C=C/c1ccc(C(F)(F)F)cc1)c1ccccc1 | 155% | –
50 | O=S(=O)(/C=C/c1ccccc1C(F)(F)F)c1ccc(Cl)cc1 | 242% | –
51 | O=S(=O)(/C=C/c1ccccc1Cl)c1ccc(F)cc1 | 225% | –
52 | COc1ccccc1S(=O)(=O)/C=C/c1ccc(Cl)cc1 | 330% | 3.3
53 | COc1ccccc1S(=O)(=O)/C=C/c1ccc(C(F)(F)F)cc1 | 357% | 3.6
54 | COc1cccc(S(=O)(=O)/C=C/c2ccc(C(F)(F)F)cc2)c1 | 148% | 1.5
55 | COc1ccc(C(=O)/C=C/c2ccccc2C(F)(F)F)cc1 | 164% | –
56 | O=S(=O)(/C=C/c1cccc(C(F)(F)F)c1)c1ccc(F)cc1 | 158% | –
57 | O=S(=O)(/C=C/c1ccccc1F)c1ccc(Cl)cc1 | 107% | –
